Data as given in ChEMBL document CHEMBL1147691, “Quinol fatty alcohols as promoters of axonal growth” (Bioorg Med Chem Lett, 2006).

Tests used:
[1] = system: Radical scavenging activity; assay: Hydroxyl radical scavenging activity by ABTS assay; type: functional
In short: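 Competition assay for hydroxyl-radical scavenging in ethanolic medium: hydroxyl radicals oxidise ABTS to the stable ABTS•+ radical cation, read by absorbance at 405 nm. IC50 is the concentration giving a 50% decrease in ABTS•+, reported as the mean of three experiments.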

Cortical neurone [2] = assay: Growth promoting activity in axon relative to control; type: functional, Mus musculus; parameters: concentration or dose not given beside the values
In short: (§1)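 Cortical neurons from E15 mouse embryos, trypsin-dissociated, grown 24 h on poly-L-lysine coverslips (37 °C, 5% CO2). On day 2, compound added for 24 h under the same conditions. On day 3, cells fixed and immunostained with anti-phosphoneurofilament (SMi312) and an Alexa488 secondary. Axonal growth given as % variation from control conditions; means ± SEM.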

Cortical neurone [3] = assay: Growth promoting activity in axon at 1 nM in presence of 100 ng/ml Sema3A of glial scar; type: functional, Mus musculus; in short: as §1
Cortical neurone [4] = assay: Growth promoting activity in axon at 1 nM in presence of 10 ug/ml myelin protein of glial scar; type: functional, Mus musculus; in short: as §1
Cortical neurone [5] = assay: Growth promoting activity in axon at 1 nM; type: functional, Mus musculus; in short: as §1
Cortical neurone [6] = assay: Growth promoting activity in axon at 1 nM in presence of 1 ug/ml myelin protein of glial scar; type: functional, Mus musculus; in short: as §1
Cortical neurone [7] = assay: Growth promoting activity in axon at 100 nM in presence of 10 ug/ml myelin protein of glial scar; type: functional, Mus musculus; in short: as §1
Cortical neurone [8] = assay: Growth promoting activity in axon at 100 nM in presence of 1 ug/ml myelin protein of glial scar; type: functional, Mus musculus; in short: as §1
Cortical neurone [9] = assay: Growth promoting activity in axon at 100 nM; type: functional, Mus musculus; in short: as §1
Cortical neurone [10] = assay: Growth promoting activity in axon at 100 nM in presence of 100 ng/ml Sema3A of glial scar; type: functional, Mus musculus; in short: as §1

Structure (SMILES): COc1cc(OC)c(OC)cc1CCCCCCCCCCCCCCCCCCO
- IC50 [1]: 720 µM
- Activity (Cortical neurone [2]): 106%

Structure (SMILES): COc1cc(CCCCCCCCCCCCCCCCO)c(OC)c(OC)c1OC
- Activity (Cortical neurone [2]): 127%

Structure (SMILES): COc1cc(OC)c(OC)cc1CCCCCCCCCCCCCCO
- IC50 [1]: 720 µM
- Activity (Cortical neurone [2]): 109%

Structure (SMILES): COc1cc(OC)c(OC)cc1CCCCCCCCCCCCCCCO
- IC50 [1]: 720 µM
- Activity (Cortical neurone [2]): 152%

Structure (SMILES): COc1ccc(OC)c(CCCCCCCCCCCCCCCO)c1
- IC50 [1]: > 10000 µM
- Activity (Cortical neurone [3]): 12.4%
- Activity (Cortical neurone [4]): -5.3%
- Activity (Cortical neurone [5]): 81%
- Activity (Cortical neurone [6]): 18.4%
- Activity (Cortical neurone [2]): 181%

Structure (SMILES): COc1cc(CCCCCCCCCCCCCCCCCCO)c(OC)c(OC)c1OC
- Activity (Cortical neurone [2]): 103%

Structure (SMILES): COc1ccc(OC)c(CCCCCCCCCCCCO)c1
- IC50 [1]: > 10000 µM
- Activity (Cortical neurone [2]): 109%

Structure (SMILES): COc1cc(CCCCCCCCCCCCCCCO)c(OC)c(OC)c1OC
- Activity (Cortical neurone [2]): 158%

Structure (SMILES): COc1cc(OC)c(OC)cc1CCCCCCCCCCCCO
- IC50 [1]: 720 µM
- Activity (Cortical neurone [2]): 108%

Structure (SMILES): COc1cc(CCCCCCCCCCCCO)c(OC)c(OC)c1OC
- Activity (Cortical neurone [2]): 100%

Structure (SMILES): COc1ccc(OC)c(CCCCCCCCCCCCCCCCO)c1
- IC50 [1]: > 10000 µM
- Activity (Cortical neurone [2]): 120%

Structure (SMILES): COc1ccc(OC)c(CCCCCCCCCCCCCCCCCCO)c1
- IC50 [1]: > 10000 µM
- Activity (Cortical neurone [2]): 109%

Structure (SMILES): CC1=C(CCCCCCCCCCCCCCCO)C(C)(C)CCC1=O
- IC50 [1]: > 10000 µM
- Activity (Cortical neurone [7]): 5%
- Activity (Cortical neurone [8]): 28.8%
- Activity (Cortical neurone [9]): 80%
- Activity (Cortical neurone [10]): 10.2%
- Activity (Cortical neurone [2]): 150%

Structure (SMILES): COc1cc(CCCCCCCCCCCCCCO)c(OC)c(OC)c1OC
- Activity (Cortical neurone [2]): 108%

Structure (SMILES): COc1ccc(OC)c(CCCCCCCCCCCCCCO)c1
- IC50 [1]: > 10000 µM
- Activity (Cortical neurone [2]): 110%

Structure (SMILES): COc1cc(OC)c(OC)cc1CCCCCCCCCCCCCCCCO
- IC50 [1]: 720 µM
- Activity (Cortical neurone [2]): 135%

Structure (SMILES): Cc1c(C)c2c(c(C)c1O)CCC(C)(C(=O)O)O2 (stereo unspecified) [TROLOX]
- IC50 [1]: 600 µM
